Holding throughout (type): functional
In assay [1] the test system is Candida albicans. Description: Antifungal activity against Candida albicans assessed as growth inhibition at 1 mg/mL after 48 hrs by […] method. The following applies: read-out: DIZ. The method, boiled down: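 Sterile filter-paper discs soaked in a 1 mg/mL DMSO solution of the compound are placed on nutrient agar seeded with about 10^4 CFU/mL of C. albicans, in triplicate. Plates are incubated at 36 °C for 48 h. The read-out is the mean diameter of the inhibition zone in mm, with a DMSO-only control.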

Assay [2] has as its system Escherichia coli. Description: Antibacterial activity against Escherichia coli MTCC 443 assessed as growth inhibition at 1 mg/mL after 24 hrs by […] method. The following applies: for zone of inhibition at 1000 µg/mL: MTCC 443, 24 h, read-out: DIZ. The method, boiled down: (§1)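 Sterile filter-paper discs soaked in a 1 mg/mL DMSO solution of the compound are placed on nutrient agar seeded with about 10^6 CFU/mL of bacteria, in triplicate. Plates are incubated at 36 °C for 24 h. The read-out is the mean diameter of the inhibition zone in mm. DMSO alone serves as the control.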

The subject of assay [3] is Staphylococcus aureus. Put plainly: Antibacterial activity against Staphylococcus aureus MTCC 96 assessed as growth inhibition at 1 mg/mL after 24 hrs by […] method. The following applies: for zone of inhibition at 1000 µg/mL: MTCC 96, 24 h, read-out: DIZ. In a few lines: as §1
Assay [4] concerns Staphylococcus aureus. Put plainly: Antibacterial activity against Staphylococcus aureus MTCC 96 assessed as growth inhibition after 24 hrs by broth microdilution method. The method, boiled down:
(§2)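 MIC by broth microdilution in Müller-Hinton broth. DMSO stocks are diluted in broth to give two-fold serial dilutions, and about 10^6 CFU/mL of bacteria is added per well. Sealed plates are incubated in a humid chamber at 36 °C for 24 h. The MIC is the lowest concentration showing no visible turbidity. Run only for compounds giving zones >10 mm.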

Assay [5] concerns Escherichia coli. Description: Antibacterial activity against Escherichia coli MTCC 443 assessed as growth inhibition after 24 hrs by broth microdilution method. The method, boiled down:
as §2

Assay [6] relates to Candida albicans. Description: Antifungal activity against Candida albicans assessed as growth inhibition after 48 hrs by broth microdilution method. The method, boiled down:
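MIC by broth microdilution in Sabouraud liquid medium. DMSO stocks are serially diluted two-fold in broth and inoculated with C. albicans. Sealed plates are incubated in a humid chamber at 36 °C for 48 h. The MIC is the lowest concentration without visible turbidity. Run only for compounds giving zones >10 mm.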

The record followed here is ChEMBL document CHEMBL3085640, “Synthesis and antimicrobial activity of some novel hydrazide, benzochromenone, dihydropyridine, pyrrole, thiazole and thiophene derivatives” (2013).

Values after ≈ are worked out from the molar mass of the structure shown. Active and inactive are the calls of the source. The rule behind the calls is not given here.

As to `C/C(=N\NC(=O)CC#N)c1cc2c(ccc3ccccc32)oc1=O`, the zone of inhibition at 1000 µg/mL was determined as 11 mm in assay [1], 23 mm in assay [2] and 21 mm in assay [3]. The MIC in assay [4] (MTCC 96, 24 h) turned out to be 125 µg/mL (≈ 391 µM); in assay [5] (MTCC 443, 24 h), 125 µg/mL (≈ 391 µM); in assay [6], 250 µg/mL (≈ 783 µM).
In the case of `C/C(=N\n1c(N)cc(N)c(C#N)c1=O)c1cc2c(ccc3ccccc32)oc1=O`, the zone of inhibition at 1000 µg/mL was determined as 18 mm in assay [1], 23 mm in assay [2] and 8 mm in assay [3]. Further, the MIC in assay [4] (MTCC 96, 24 h) stood at 375 µg/mL (≈ 973 µM); in assay [5] (MTCC 443, 24 h), 125 µg/mL (≈ 324 µM); in assay [6], 125 µg/mL (≈ 324 µM).
Regarding `COc1ccc(OC)c(-c2c(C#N)c(N)n(/N=C(\C)c3cc4c(ccc5ccccc54)oc3=O)c(=O)c2C#N)c1`, the results for the zone of inhibition at 1000 µg/mL in assay [1], in assay [2] and in assay [3] were 18 mm, 23 mm and 23 mm, respectively. Moreover, the minimum inhibitory concentration (MIC) is 125 µg/mL (≈ 235 µM) in assay [4] (MTCC 96, 24 h); 125 µg/mL (≈ 235 µM) in assay [5] (MTCC 443, 24 h); 125 µg/mL (≈ 235 µM) in assay [6].
`C/C(=N\NC(=O)c1sc(=S)n(-c2ccccc2)c1N)c1cc2c(ccc3ccccc32)oc1=O`: the zone of inhibition at 1000 µg/mL in assay [1] was 15 mm; in assay [2] it was 27 mm; in assay [3], 26 mm. Besides, the MIC worked out at 125 µg/mL (≈ 257 µM) in assay [4] (MTCC 96, 24 h); 93.7 µg/mL (≈ 193 µM) in assay [5] (MTCC 443, 24 h); 125 µg/mL (≈ 257 µM) in assay [6].
Regarding `Clc1ccccc1C(c1ccccc1)(c1ccccc1)n1ccnc1` [CLOTRIMAZOLE], in assay [1], the zone of inhibition at 1000 µg/mL was found to be 30 mm. In assay [6], the MIC amounted to 5.8 µg/mL (≈ 16.8 µM).
On to `COc1ccc(OC)c(-c2c(C#N)c(O)n(/N=C(\C)c3cc4c(ccc5ccccc54)oc3=O)c(=O)c2C#N)c1`, for which the zone of inhibition at 1000 µg/mL in assay [1] was found to be 10 mm; in assay [2] it was 20 mm; in assay [3] it was 13 mm. Moreover, the MIC in assay [4] (MTCC 96, 24 h) came out at 250 µg/mL (≈ 469 µM); in assay [5] (MTCC 443, 24 h) it was 188 µg/mL (≈ 352 µM); in assay [6], 250 µg/mL (≈ 469 µM).
With `C/C(=N\NC(=O)/C(C#N)=C/c1ccc(F)cc1)c1cc2c(ccc3ccccc32)oc1=O`, the zone of inhibition at 1000 µg/mL in assay [1] came out at 18 mm; in assay [2] it was 20 mm; in assay [3], 22 mm. Besides, the MIC in assay [4] (MTCC 96, 24 h) came out at 125 µg/mL (≈ 294 µM); in assay [5] (MTCC 443, 24 h), 250 µg/mL (≈ 588 µM); in assay [6] it was 125 µg/mL (≈ 294 µM).
As to `C/C(=N\NC(=O)/C(C#N)=N/Nc1ccc(C)cc1)c1cc2c(ccc3ccccc32)oc1=O`, the zone of inhibition at 1000 µg/mL was 21 mm in assay [1], 24 mm in assay [2] and 24 mm in assay [3]. In addition, the MIC in assay [4] (MTCC 96, 24 h) stood at 125 µg/mL (≈ 286 µM); in assay [5] (MTCC 443, 24 h) it was 125 µg/mL (≈ 286 µM); in assay [6], 125 µg/mL (≈ 286 µM).
As for `C/C(=N\N1C(=O)C(C#N)C=C1c1ccccc1)c1cc2c(ccc3ccccc32)oc1=O` (configuration not stated), the zone of inhibition at 1000 µg/mL in assay [1] was 13 mm; in assay [2], 16 mm; in assay [3], 13 mm. Besides, the MIC in assay [4] (MTCC 96, 24 h) came out at 125 µg/mL (≈ 298 µM); in assay [5] (MTCC 443, 24 h) it was 250 µg/mL (≈ 596 µM); in assay [6], 250 µg/mL (≈ 596 µM).
Regarding `CC1(C)S[C@@H]2[C@H](NC(=O)[C@H](N)c3ccccc3)C(=O)N2[C@H]1C(=O)O` [AMPICILLIN], the zone of inhibition at 1000 µg/mL was found to be 27 mm in assay [2] and 25 mm in assay [3]. In addition, the MIC in assay [4] (MTCC 96, 24 h) was determined as 188 µg/mL (≈ 537 µM); in assay [5] (MTCC 443, 24 h) it was 125 µg/mL (≈ 358 µM).
As for `C/C(=N\NC(=O)/C(C#N)=C/c1ccc(Cl)cc1)c1cc2c(ccc3ccccc32)oc1=O`, the zone of inhibition at 1000 µg/mL worked out at 17 mm in assay [1], 17 mm in assay [2] and 23 mm in assay [3]. For the same molecule, the MIC in assay [4] (MTCC 96, 24 h) was 188 µg/mL (≈ 424 µM); in assay [5] (MTCC 443, 24 h), 250 µg/mL (≈ 566 µM); in assay [6] it was 125 µg/mL (≈ 283 µM).
For the molecule `C/C(=N\NC(=O)c1c(N)sc2c1CCCC2)c1cc2c(ccc3ccccc32)oc1=O`, the zone of inhibition at 1000 µg/mL in assay [1] stood at 9 mm; in assay [3], 5 mm. Besides, the “growth inhibition (GI)” value in assay [2] was “inactive”. In addition, the MIC in assay [4] (MTCC 96, 24 h) was 375 µg/mL (≈ 869 µM); in assay [6], 500 µg/mL (≈ 1160 µM). The MIC entry in assay [5] is “inactive”.
Turning to `C/C(=N\NC(=O)c1cc2c(ccc3ccccc32)oc1=O)c1cc2c(ccc3ccccc32)oc1=O`, the zone of inhibition at 1000 µg/mL in assay [1] turned out to be 20 mm; in assay [2], 28 mm; in assay [3], 27 mm. Also, the MIC in assay [4] (MTCC 96, 24 h) was 62.5 µg/mL (≈ 132 µM); in assay [5] (MTCC 443, 24 h) it was 93.7 µg/mL (≈ 197 µM); in assay [6] it was 188 µg/mL (≈ 395 µM).
As for `C/C(=N\n1c(N)c(C#N)c(-c2ccc(F)cc2)c(C#N)c1=O)c1cc2c(ccc3ccccc32)oc1=O`, the zone of inhibition at 1000 µg/mL in assay [1] was found to be 10 mm; in assay [2], 21 mm; in assay [3], 21 mm. The MIC came to 125 µg/mL (≈ 255 µM) in assay [4] (MTCC 96, 24 h); 125 µg/mL (≈ 255 µM) in assay [5] (MTCC 443, 24 h); 375 µg/mL (≈ 766 µM) in assay [6].
Turning to `C/C(=N\NC(=O)c1sc(N)c(C#N)c1N)c1cc2c(ccc3ccccc32)oc1=O`, in assay [1], the zone of inhibition at 1000 µg/mL was 20 mm. Besides, the “growth inhibition (GI)” value in assay [2] and in assay [3] was “inactive” in each case. Also, the MIC result in assay [4] and in assay [5] was “inactive” in each case. Further, the MIC in assay [6] was 125 µg/mL (≈ 299 µM).
As for `C/C(=N\n1c(O)c(C#N)c(-c2cccc(O)c2)c(C#N)c1=O)c1cc2c(ccc3ccccc32)oc1=O`, the zone of inhibition at 1000 µg/mL in assay [1] worked out at 19 mm; in assay [2], 24 mm; in assay [3], 12 mm. Further, the MIC in assay [4] (MTCC 96, 24 h) was found to be 250 µg/mL (≈ 512 µM); in assay [5] (MTCC 443, 24 h), 125 µg/mL (≈ 256 µM); in assay [6] it was 188 µg/mL (≈ 384 µM).
Turning to `C/C(=N\NC(=O)/C(C#N)=C/c1cccnc1)c1cc2c(ccc3ccccc32)oc1=O`, the zone of inhibition at 1000 µg/mL in assay [1] stood at 19 mm; in assay [2], 23 mm; in assay [3], 22 mm. Further, the MIC in assay [4] (MTCC 96, 24 h) was 125 µg/mL (≈ 306 µM); in assay [5] (MTCC 443, 24 h), 125 µg/mL (≈ 306 µM); in assay [6], 125 µg/mL (≈ 306 µM).
Regarding `C/C(=N\NC(=O)/C(C#N)=C/N(C)C)c1cc2c(ccc3ccccc32)oc1=O`, the zone of inhibition at 1000 µg/mL in assay [1] was 7 mm. The “growth inhibition (GI)” value in assay [2] and in assay [3] was “inactive” throughout. Further, the MIC result in assay [4] and in assay [5] was “inactive” throughout. In addition, in assay [6], the minimal inhibitory concentration (MIC) came out at 750 µg/mL (≈ 2000 µM).
